Data: ChEMBL document CHEMBL2016533, “Paviosides A-H, eight new oleane type saponins from Aesculus pavia with cytotoxic activity” (Bioorg Med Chem, 2012)
Values after ≈ are worked out from the molar mass of the structure shown.

What was measured:
WEHI-164 = test: Cytotoxicity against mouse WEHI164 cells after 72 hrs by MTT assay; format: functional, cell-based; details: WEHI-164, 72 h
In short: (§1)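 WEHI 164 murine fibrosarcoma cells are kept adherent (DMEM, 10% heat-inactivated FBS, 25 mM HEPES), then plated and allowed 2 h to adhere (37 °C, 5% CO2). Medium is refreshed, 1.2 v/v serial dilutions are added, and cells incubate 72 h. MTT (5 mg/mL) is added for 3 h, then solubilized in 50% DMF/20% SDS, pH 4.5. % dead cells = 100 − (OD treated/OD control)×100.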

J774 = test: Cytotoxicity against mouse J774 cells after 72 hrs by MTT assay; format: functional, cell-based; details: J774, 72 h
In short: as §1, with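 “J774” for “WEHI 164”, “monocyte/macrophage” for “fibrosarcoma”, “in suspension in stirred bottles (37 °C, DMEM,” for “adherent (DMEM,”, “10%” for “10% heat-inactivated”, “HEPES, 2 mM glutamine),” for “HEPES),”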

| Structure (SMILES) | IC50 (WEHI-164) [µg/mL] | IC50 (J774) [µg/mL] |
| --- | --- | --- |
| C/C=C(/C)C(=O)O[C@H]1[C@H](OC(C)=O)[C@]2(CO)[C@H](O)C[C@]3(C)C(=CC[C@@H]4[C@@]5(C)CC[C@H](O[C@@H]6O[C@H](C(=O)O)[C@@H](O[C@@H]7OC[C@@H](O)[C@H](O)[C@H]7O)[C@H](O)[C@H]6O[C@@H]6OC[C@@H](O)[C@H](O)[C@H]6O)[C@](C)(CO)[C@@H]5CC[C@]43C)[C@@H]2CC1(C)C [PAVIOSIDEH] | 3.2 (≈ 2.99 µM) | 3.5 (≈ 3.27 µM) |
| C/C=C(\C)C(=O)O[C@H]1[C@H](OC(C)=O)[C@]2(CO)[C@H](O)C[C@]3(C)C(=CC[C@@H]4[C@@]5(C)CC[C@H](O[C@@H]6O[C@H](C(=O)O)[C@@H](O[C@@H]7O[C@H](CO)[C@H](O)[C@H](O)[C@H]7O)[C@H](O)[C@H]6O[C@@H]6OC[C@@H](O)[C@H](O)[C@H]6O)C(C)(C)[C@@H]5CC[C@]43C)[C@@H]2CC1(C)C [PAVIOSIDEC] | 6.5 (≈ 5.99 µM) | 5.7 (≈ 5.25 µM) |
| C/C=C(/C)C(=O)O[C@H]1[C@H](OC(C)=O)[C@]2(CO)[C@H](O)C[C@]3(C)C(=CC[C@@H]4[C@@]5(C)CC[C@H](O[C@@H]6O[C@H](C(=O)O)[C@@H](O[C@@H]7O[C@H](CO)[C@H](O)[C@H](O)[C@H]7O)[C@H](O)[C@H]6O[C@@H]6OC[C@@H](O)[C@H](O)[C@H]6O)C(C)(C)[C@@H]5CC[C@]43C)[C@@H]2CC1(C)C [PAVIOSIDED] | 7.1 (≈ 6.54 µM) | 6.6 (≈ 6.08 µM) |
| C/C=C(\C)C(=O)O[C@H]1[C@H](OC(C)=O)[C@]2(CO)[C@H](O)C[C@]3(C)C(=CC[C@@H]4[C@@]5(C)CC[C@H](O[C@@H]6O[C@H](C(=O)O)[C@@H](O[C@@H]7OC[C@@H](O)[C@H](O)[C@H]7O)[C@H](O)[C@H]6O[C@@H]6OC[C@@H](O)[C@H](O)[C@H]6O)C(C)(C)[C@@H]5CC[C@]43C)[C@@H]2CC1(C)C [PAVIOSIDEE] | 2.1 (≈ 1.99 µM) | 2.9 (≈ 2.75 µM) |
| C/C=C(/C)C(=O)O[C@H]1[C@H](OC(C)=O)[C@]2(CO)[C@H](O)C[C@]3(C)C(=CC[C@@H]4[C@@]5(C)CC[C@H](O[C@@H]6O[C@H](C(=O)O)[C@@H](O[C@@H]7OC[C@@H](O)[C@H](O)[C@H]7O)[C@H](O)[C@H]6O[C@@H]6OC[C@@H](O)[C@H](O)[C@H]6O)C(C)(C)[C@@H]5CC[C@]43C)[C@@H]2CC1(C)C [PAVIOSIDEF] | 2.3 (≈ 2.18 µM) | 2.8 (≈ 2.65 µM) |
| C/C=C(\C)C(=O)O[C@H]1[C@H](OC(C)=O)[C@]2(CO)[C@H](O)C[C@]3(C)C(=CC[C@@H]4[C@@]5(C)CC[C@H](O[C@@H]6O[C@H](C(=O)O)[C@@H](O[C@@H]7OC[C@@H](O)[C@H](O)[C@H]7O)[C@H](O)[C@H]6O[C@@H]6OC[C@@H](O)[C@H](O)[C@H]6O)[C@](C)(CO)[C@@H]5CC[C@]43C)[C@@H]2CC1(C)C [PAVIOSIDEG] | 3.5 (≈ 3.27 µM) | 3.6 (≈ 3.36 µM) |
| C/C=C(/C)C(=O)O[C@H]1[C@H](OC(C)=O)[C@]2(CO)[C@H](O)C[C@]3(C)C(=CC[C@@H]4[C@@]5(C)CC[C@H](O[C@@H]6O[C@H](C(=O)O)[C@@H](O[C@@H]7O[C@H](CO)[C@@H](O)[C@H](O)[C@H]7O)[C@H](O)[C@H]6O[C@@H]6OC[C@@H](O)[C@H](O)[C@H]6O)C(C)(C)[C@@H]5CC[C@]43C)[C@@H]2CC1(C)C [PAVIOSIDEB] | 4.9 (≈ 4.52 µM) | 5.1 (≈ 4.7 µM) |
| C/C=C(\C)C(=O)O[C@H]1[C@H](OC(C)=O)[C@]2(CO)[C@H](O)C[C@]3(C)C(=CC[C@@H]4[C@@]5(C)CC[C@H](O[C@@H]6O[C@H](C(=O)O)[C@@H](O[C@@H]7O[C@H](CO)[C@@H](O)[C@H](O)[C@H]7O)[C@H](O)[C@H]6O[C@@H]6OC[C@@H](O)[C@H](O)[C@H]6O)C(C)(C)[C@@H]5CC[C@]43C)[C@@H]2CC1(C)C [PAVIOSIDEA] | 4.8 (≈ 4.42 µM) | 5.7 (≈ 5.25 µM) |
